ERb SRC1 inh – blocks coactivator binding to human estrogen receptor beta. Q92731. TR-FRET ER-beta LBD / SRC1-Cy5 peptide binding; receptor agonist-loaded with 1 µM estradiol. inhibition, % at 25.6 µM. 1.3% of 86,000 active;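 active means compounds whose percent inhibition of the receptor-coactivator binding signal exceeds about 50% in the single-dose screen, limit read from the data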;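 further: 0% = receptor plus peptide wells without compound and 100% = peptide-only wells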
Target sequence (Q92731 whole entry, looked up, the tested form may be a part): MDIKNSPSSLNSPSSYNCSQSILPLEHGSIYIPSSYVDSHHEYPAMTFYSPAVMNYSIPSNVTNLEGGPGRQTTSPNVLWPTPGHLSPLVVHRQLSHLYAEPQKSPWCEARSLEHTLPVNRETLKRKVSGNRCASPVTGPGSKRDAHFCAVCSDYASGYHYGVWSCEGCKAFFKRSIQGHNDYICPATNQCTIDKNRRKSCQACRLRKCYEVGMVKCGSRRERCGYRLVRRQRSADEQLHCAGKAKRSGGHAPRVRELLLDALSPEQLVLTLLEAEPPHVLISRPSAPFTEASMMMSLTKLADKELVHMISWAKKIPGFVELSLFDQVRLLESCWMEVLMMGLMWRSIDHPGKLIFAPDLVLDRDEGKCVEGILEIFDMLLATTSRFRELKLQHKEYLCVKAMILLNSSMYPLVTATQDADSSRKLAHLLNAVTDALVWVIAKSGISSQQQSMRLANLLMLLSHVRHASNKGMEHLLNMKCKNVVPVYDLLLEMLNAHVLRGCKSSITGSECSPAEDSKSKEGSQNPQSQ
ERa SRC1 inh – blocks coactivator binding to human estrogen receptor alpha | P03372 | TR-FRET ER-alpha LBD / SRC-1 peptide, estradiol-bound | 1.7% of 86,000 active | AID 629 | inhibition, % at 25.6 µM; in the data active means inhibition above about 50%;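 further: 0% = receptor plus peptide control and 100% = peptide only without receptor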
ERa coact pot – enhances coactivator binding to human estrogen receptor alpha | P03372 | TR-FRET ERalpha-LBD/SRC-Cy5 coactivator binding, 2 h; 100 = basal binding, no effect | coactivator binding (% of control), % at 25.6 µM | 1.3% of 86,000 active; in the data active means activity above about 200%;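 further: binding measured in presence of low estradiol as agonist stimulus; 0% = peptide alone without receptor and 100% = receptor with peptide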
sEH act – soluble epoxide hydrolase (human) activation; P34913; purified human sEH enzymatic activity, activator screen; activation, % at 2 µM; 0.04% of 91,000 active; AID 717; in the data active means activation above about 37%
sEH inhibitor – soluble epoxide hydrolase (human) inhibition. P34913. recombinant human sEH enzymatic activity assay. inhibition, % at 2 µM. 0.34% of 91,000 active; in the data active means inhibition above about 80%
Rev-RRE block – HIV Rev-RRE protein-RNA interaction inhibition; P05866; Rev peptide-RRE RNA binding, FRET; inhibition, % at 8 µM; 0.79% of 97,000 active; AID 704;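 active means inhibition above the screen-wide mean plus 3 SD, cut at about 35% in these data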;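 further: 0% = median DMSO wells and 100% = median Neomycin B control wells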
Target sequence (P05866 whole entry, looked up): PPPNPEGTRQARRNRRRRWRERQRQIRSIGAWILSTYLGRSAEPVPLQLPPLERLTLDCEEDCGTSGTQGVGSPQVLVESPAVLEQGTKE
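Assay system: Rev peptide and RRE RNA, both fluorescently labelled; times: 5 min preincubation and 15 min binding, 25 °C; detection: FRET, ex 480 nm, em 540 and 671 nm; read-out basis: % inhibition from 671/540 nm acceptor-to-donor ratio, scaled between controls; benchmarks: DMSO low control, neomycin B high control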
* = called active by the depositor; [ ] = remark or other dose. An excerpt weighted towards active compounds, which were near 3.5% of everything screened.

Cc1ccc(SCC(=O)N(Cc2nc(-c3ccccc3)no2)C(C)C)cc1 was read as ERb SRC1 inh -5.1, ERa SRC1 inh -6.1, ERa coact pot 133.3, sEH act -6.9, sEH inhibitor 7.4 and Rev-RRE block 8.1.
Screening CCOC(=O)C(NC(=O)CC(C)C)(Nc1cc(C)on1)C(F)(F)F (configuration not stated) returned ERb SRC1 inh 2.1, ERa SRC1 inh -0.4, ERa coact pot 118.8, sEH act 23.9, sEH inhibitor -22.1 and Rev-RRE block 1.9.
Clc1ccc(-c2nnc3sc(-c4ccc(Br)o4)nn23)cc1 was read as ERb SRC1 inh 56.4*[fluorescence artefact?], ERa SRC1 inh 55.8*[fluorescence artefact?], ERa coact pot 143.5, sEH act 7.1, sEH inhibitor -7.7 and Rev-RRE block 3.2.
`NC(=O)C1(N2CCCCC2)CCN(c2nc(-c3ccc(Br)cc3)cs2)CC1` gave ERb SRC1 inh 24.1, ERa SRC1 inh 70.9*, ERa coact pot 108.4, sEH act -2.4, sEH inhibitor 2.2 and Rev-RRE block -7.5.
`CCn1c(SCC(=O)Nc2nc(C)cs2)nnc1-c1ccco1` gave ERb SRC1 inh -9.3, ERa SRC1 inh -4.0, ERa coact pot 99.3, sEH act -3.7, sEH inhibitor 7.3 and Rev-RRE block 3.4.
`Cc1ccc(SCCC(=O)NCCSCc2ccccc2C)cc1` gave sEH act -83.3, sEH inhibitor 83.1* and Rev-RRE block 5.9.
COc1cccc2sc(Nc3nnc(-c4ccc(F)cc4)o3)nc12 was read as ERb SRC1 inh 24.6, ERa SRC1 inh 65.0*, ERa coact pot 74.4 and Rev-RRE block -1.9.
For CCN(CC)CCCCCOc1ccccc1OC the results were ERb SRC1 inh 0.2, ERa SRC1 inh 0.2, ERa coact pot 132.2, sEH act 3.0, sEH inhibitor -1.9 and Rev-RRE block 4.4.
Screening CN(C)c1ccc(/C=C2\SC(=S)N(Nc3ncc(C(F)(F)F)cc3Cl)C2=O)cc1 returned ERb SRC1 inh -10.6, ERa SRC1 inh -7.5, ERa coact pot 116.9 and Rev-RRE block 138.0*[fluorescence artefact?].
COc1ccc(NC(=O)N2CCCC(c3nc(-c4ccc(C(C)C)cc4)no3)C2)cc1 (configuration not stated) was read as ERb SRC1 inh 5.5, ERa SRC1 inh -6.7, ERa coact pot 106.6, sEH act -91.6, sEH inhibitor 91.8* and Rev-RRE block 8.4.
Screening Clc1ccc(-c2nc3n(n2)Cc2ccccc2-3)cc1 returned ERb SRC1 inh 15.8, ERa SRC1 inh 20.8, ERa coact pot 288.6*, sEH act 14.1, sEH inhibitor -14.1 and Rev-RRE block 1.4.
`O=C(Nc1ccccn1)Nc1cccs1` gave ERb SRC1 inh -8.0, ERa SRC1 inh 1.2, ERa coact pot 116.5, sEH act 9.4, sEH inhibitor -8.7 and Rev-RRE block 9.8.
Screening CCCCC1=NN(C(=O)c2cocc2C)C(O)(C(F)(F)F)C1 (configuration not stated) returned ERb SRC1 inh -6.2, ERa SRC1 inh 4.3, ERa coact pot 101.0, sEH act -4.0, sEH inhibitor 2.2 and Rev-RRE block 3.1.
Screening c1ccc2c(c1)CCN2CCN1CCc2ccccc21 returned ERb SRC1 inh -0.9, ERa SRC1 inh -4.3 and ERa coact pot 139.6.
`CCCn1cc(S(=O)(=O)CC(=O)Nc2ccc(OCC)cc2)c2ccccc21` gave ERb SRC1 inh -6.8, ERa SRC1 inh -15.3 and ERa coact pot 106.7.
`O=C(c1cccn2c(=O)c3cc4ccccc4cc3nc12)N1CCN(c2ccccc2)CC1` gave ERb SRC1 inh 19.0, ERa SRC1 inh 40.1, ERa coact pot 79.6, sEH act 22.0, sEH inhibitor -18.5 and Rev-RRE block 44.2*.
`Cc1ccc(NC(=O)CN2C(=O)S/C(=C/c3ccc(-c4cc(C(=O)O)ccc4C)o3)C2=O)cc1C` gave ERb SRC1 inh 72.6*, ERa SRC1 inh 66.1*, ERa coact pot 237.1*[fluorescence artefact?], sEH act -22.1, sEH inhibitor 22.8 and Rev-RRE block 10.6.
`OCCCc1nc2n(n1)C(c1cccs1)C=C(c1ccccc1)N2` (configuration not stated) gave ERb SRC1 inh 4.7, ERa SRC1 inh 0.3, ERa coact pot 96.1, sEH act -5.0, sEH inhibitor 2.5 and Rev-RRE block 136.7*[fluorescence artefact?].
CCOC(=O)c1cc(CC)sc1NC(=O)c1cc(OC)c(OC)c(OC)c1 was read as ERb SRC1 inh -4.5, ERa SRC1 inh -2.1, ERa coact pot 111.0, sEH act 1.4, sEH inhibitor 0.0 and Rev-RRE block -1.0.
`Cc1nn(Cc2ccc(Cl)cc2Cl)c(C)c1NC(=O)CCl` gave ERb SRC1 inh 0.6, ERa SRC1 inh -7.5, ERa coact pot 125.8, sEH act 4.3, sEH inhibitor -1.3 and Rev-RRE block 8.6.
For CCCn1c(=N)c(C(=O)NCc2ccc3c(c2)OCO3)cc2c(=O)n3cccc(C)c3nc21 the results were ERb SRC1 inh 53.4*[fluorescence artefact?], ERa SRC1 inh 78.7*[fluorescence artefact?], ERa coact pot 26.0, sEH act 24.0, sEH inhibitor -26.4 and Rev-RRE block 12.2.
Screening O=C1CCCc2nc(N3CCN(C(c4ccccc4)c4ccccc4)CC3)ncc21 returned ERb SRC1 inh -9.6, ERa SRC1 inh -6.9, ERa coact pot 118.5, sEH act 0.9, sEH inhibitor 0.7 and Rev-RRE block 4.6.
For Cc1nc(SCn2nnc3ccccc3c2=O)c2c(C)c(C)sc2n1 the results were ERb SRC1 inh 29.0, ERa SRC1 inh 64.1*[fluorescence artefact?] and ERa coact pot 98.4.
CCOC(=O)Cc1csc(NC(=O)CCN2C(=O)c3ccccc3C2=O)n1 was read as ERb SRC1 inh 96.9*[fluorescence artefact?], ERa SRC1 inh 2.3, ERa coact pot 98.2 and Rev-RRE block 5.7.
Cc1nc2ccccc2c(=O)n1/N=C/c1c(O)ccc2oc3c(c12)CCCC3 was read as ERb SRC1 inh 24.9, ERa SRC1 inh 79.6*, ERa coact pot 95.0, sEH act -8.6, sEH inhibitor 8.6 and Rev-RRE block 1.3.
For C(=NC12CN3CN(CN(C3)C1)C2)c1ccc2c(c1)OCO2 the results were ERb SRC1 inh 8.9, ERa SRC1 inh 3.2, ERa coact pot 124.3, sEH act 9.1, sEH inhibitor -7.5 and Rev-RRE block 7.6.
`Cn1cccc1C(=O)NC(=O)COC(=O)CC12CC3CC(CC(C3)C1)C2` gave ERb SRC1 inh 4.4, ERa SRC1 inh 1.8, ERa coact pot 96.4, sEH act -39.2, sEH inhibitor 39.9 and Rev-RRE block 14.7.
Screening COc1ccc(C2C(C#N)=C(N)SC(N)=C2C#N)cc1OC returned ERb SRC1 inh -1.3, ERa SRC1 inh -9.8, ERa coact pot 119.8, sEH act -7.8, sEH inhibitor 10.1 and Rev-RRE block 109.9*[fluorescence artefact?].
Screening Cc1cccc(-n2c(SCc3cc(=O)n4ccsc4n3)nc3ccccc32)c1 returned ERb SRC1 inh 22.0, ERa SRC1 inh 60.1*, ERa coact pot 53.5, sEH act -4.9, sEH inhibitor 8.4 and Rev-RRE block 35.6.

Source: PubChem
